# Test results from PMC3542617 (Cell Death & Disease, 2012).
# Entries after “also recorded” stand apart in the source; their conditions may differ.
# Legend:
# phospho-Ser345-Chk1 = assay: Immunoblot for Chk1 phosphorylation; format: cell-based; details: VE-822 80 nM; gemcitabine 100 nM, XRT 6 Gy; PDAC cells
# Outline: (§1)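 Lysates were taken 2 h post-XRT or 4 h post-gemcitabine, after cold PBS rinse, in reducing Triton lysis buffer. Phospho-Chk1 antibody was used at 1:1000; β-actin was the loading control.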
# DNA-PK [1] = target: T1, DNA-PK (Homo sapiens, UniProt P78527); assay: Biochemical inhibition of ATR and related kinases
# mTOR = mTOR (Homo sapiens, UniProt P42345); assay: Biochemical inhibition of ATR and related kinases
# PI3Kγ = PI3Kγ (Homo sapiens, UniProt P48736); assay: Biochemical inhibition of ATR and related kinases
# Sequence of PI3Kγ (P48736 whole entry, species assumed): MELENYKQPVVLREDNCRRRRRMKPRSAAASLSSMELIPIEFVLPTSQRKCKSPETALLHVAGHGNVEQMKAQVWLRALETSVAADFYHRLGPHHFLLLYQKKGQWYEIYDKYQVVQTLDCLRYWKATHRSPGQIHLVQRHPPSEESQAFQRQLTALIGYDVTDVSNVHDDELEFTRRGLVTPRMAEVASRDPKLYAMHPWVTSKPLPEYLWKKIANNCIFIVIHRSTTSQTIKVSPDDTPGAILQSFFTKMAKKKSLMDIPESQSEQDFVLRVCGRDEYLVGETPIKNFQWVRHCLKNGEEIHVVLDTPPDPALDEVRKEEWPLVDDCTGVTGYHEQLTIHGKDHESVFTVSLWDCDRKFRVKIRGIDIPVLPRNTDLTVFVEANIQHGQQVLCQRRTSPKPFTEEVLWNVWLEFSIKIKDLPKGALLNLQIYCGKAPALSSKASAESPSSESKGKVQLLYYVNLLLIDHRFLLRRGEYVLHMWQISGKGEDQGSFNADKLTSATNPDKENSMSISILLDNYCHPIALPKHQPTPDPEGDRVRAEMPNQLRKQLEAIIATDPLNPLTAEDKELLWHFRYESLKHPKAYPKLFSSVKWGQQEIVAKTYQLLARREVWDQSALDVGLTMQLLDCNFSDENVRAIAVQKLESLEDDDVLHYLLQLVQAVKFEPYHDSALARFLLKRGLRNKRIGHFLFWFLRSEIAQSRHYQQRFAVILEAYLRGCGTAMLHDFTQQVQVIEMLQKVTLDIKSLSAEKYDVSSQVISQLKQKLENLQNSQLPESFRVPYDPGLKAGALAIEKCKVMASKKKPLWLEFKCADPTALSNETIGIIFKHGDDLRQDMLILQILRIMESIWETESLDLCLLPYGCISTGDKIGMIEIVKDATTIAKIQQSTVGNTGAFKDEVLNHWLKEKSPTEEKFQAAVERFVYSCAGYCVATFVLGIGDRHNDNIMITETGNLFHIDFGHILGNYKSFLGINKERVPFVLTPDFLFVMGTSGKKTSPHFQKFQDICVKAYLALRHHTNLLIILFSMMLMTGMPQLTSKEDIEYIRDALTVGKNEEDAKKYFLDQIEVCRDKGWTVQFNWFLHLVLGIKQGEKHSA
# [2] = test system: phospho-Ser-345-Chk1 in PSN-1 xenografts; assay: Chk1 phosphorylation; format: in vivo, mice; details: VE-822 60 mg/kg d0, 1; gemcitabine 100 mg/kg d0; XRT 6 Gy d1; 2 h post-XRT
# PSN-1 xenografts = assay: Tumor growth delay, PSN-1 xenografts; format: in vivo, mice
# Outline: (§2)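 Female Balb/c nude mice were inoculated s.c. with 10^6 cells in serum-free medium plus Matrigel and randomized at ~80 mm3 (day 0). […] Tumor volume was tracked to 600 mm3 (TV600); n=4–5.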
# [3] = test system: fibroblasts (HFL-1, MRC5); assay: Clonogenic survival assay, normal fibroblasts; format: cell-based, human; details: VE-822 80 nM
# ATM [4] = target: T2, ATM (Homo sapiens, UniProt Q13315); assay: Biochemical inhibition of ATR and related kinases
# T2 sequence (Q13315 whole entry, species assumed): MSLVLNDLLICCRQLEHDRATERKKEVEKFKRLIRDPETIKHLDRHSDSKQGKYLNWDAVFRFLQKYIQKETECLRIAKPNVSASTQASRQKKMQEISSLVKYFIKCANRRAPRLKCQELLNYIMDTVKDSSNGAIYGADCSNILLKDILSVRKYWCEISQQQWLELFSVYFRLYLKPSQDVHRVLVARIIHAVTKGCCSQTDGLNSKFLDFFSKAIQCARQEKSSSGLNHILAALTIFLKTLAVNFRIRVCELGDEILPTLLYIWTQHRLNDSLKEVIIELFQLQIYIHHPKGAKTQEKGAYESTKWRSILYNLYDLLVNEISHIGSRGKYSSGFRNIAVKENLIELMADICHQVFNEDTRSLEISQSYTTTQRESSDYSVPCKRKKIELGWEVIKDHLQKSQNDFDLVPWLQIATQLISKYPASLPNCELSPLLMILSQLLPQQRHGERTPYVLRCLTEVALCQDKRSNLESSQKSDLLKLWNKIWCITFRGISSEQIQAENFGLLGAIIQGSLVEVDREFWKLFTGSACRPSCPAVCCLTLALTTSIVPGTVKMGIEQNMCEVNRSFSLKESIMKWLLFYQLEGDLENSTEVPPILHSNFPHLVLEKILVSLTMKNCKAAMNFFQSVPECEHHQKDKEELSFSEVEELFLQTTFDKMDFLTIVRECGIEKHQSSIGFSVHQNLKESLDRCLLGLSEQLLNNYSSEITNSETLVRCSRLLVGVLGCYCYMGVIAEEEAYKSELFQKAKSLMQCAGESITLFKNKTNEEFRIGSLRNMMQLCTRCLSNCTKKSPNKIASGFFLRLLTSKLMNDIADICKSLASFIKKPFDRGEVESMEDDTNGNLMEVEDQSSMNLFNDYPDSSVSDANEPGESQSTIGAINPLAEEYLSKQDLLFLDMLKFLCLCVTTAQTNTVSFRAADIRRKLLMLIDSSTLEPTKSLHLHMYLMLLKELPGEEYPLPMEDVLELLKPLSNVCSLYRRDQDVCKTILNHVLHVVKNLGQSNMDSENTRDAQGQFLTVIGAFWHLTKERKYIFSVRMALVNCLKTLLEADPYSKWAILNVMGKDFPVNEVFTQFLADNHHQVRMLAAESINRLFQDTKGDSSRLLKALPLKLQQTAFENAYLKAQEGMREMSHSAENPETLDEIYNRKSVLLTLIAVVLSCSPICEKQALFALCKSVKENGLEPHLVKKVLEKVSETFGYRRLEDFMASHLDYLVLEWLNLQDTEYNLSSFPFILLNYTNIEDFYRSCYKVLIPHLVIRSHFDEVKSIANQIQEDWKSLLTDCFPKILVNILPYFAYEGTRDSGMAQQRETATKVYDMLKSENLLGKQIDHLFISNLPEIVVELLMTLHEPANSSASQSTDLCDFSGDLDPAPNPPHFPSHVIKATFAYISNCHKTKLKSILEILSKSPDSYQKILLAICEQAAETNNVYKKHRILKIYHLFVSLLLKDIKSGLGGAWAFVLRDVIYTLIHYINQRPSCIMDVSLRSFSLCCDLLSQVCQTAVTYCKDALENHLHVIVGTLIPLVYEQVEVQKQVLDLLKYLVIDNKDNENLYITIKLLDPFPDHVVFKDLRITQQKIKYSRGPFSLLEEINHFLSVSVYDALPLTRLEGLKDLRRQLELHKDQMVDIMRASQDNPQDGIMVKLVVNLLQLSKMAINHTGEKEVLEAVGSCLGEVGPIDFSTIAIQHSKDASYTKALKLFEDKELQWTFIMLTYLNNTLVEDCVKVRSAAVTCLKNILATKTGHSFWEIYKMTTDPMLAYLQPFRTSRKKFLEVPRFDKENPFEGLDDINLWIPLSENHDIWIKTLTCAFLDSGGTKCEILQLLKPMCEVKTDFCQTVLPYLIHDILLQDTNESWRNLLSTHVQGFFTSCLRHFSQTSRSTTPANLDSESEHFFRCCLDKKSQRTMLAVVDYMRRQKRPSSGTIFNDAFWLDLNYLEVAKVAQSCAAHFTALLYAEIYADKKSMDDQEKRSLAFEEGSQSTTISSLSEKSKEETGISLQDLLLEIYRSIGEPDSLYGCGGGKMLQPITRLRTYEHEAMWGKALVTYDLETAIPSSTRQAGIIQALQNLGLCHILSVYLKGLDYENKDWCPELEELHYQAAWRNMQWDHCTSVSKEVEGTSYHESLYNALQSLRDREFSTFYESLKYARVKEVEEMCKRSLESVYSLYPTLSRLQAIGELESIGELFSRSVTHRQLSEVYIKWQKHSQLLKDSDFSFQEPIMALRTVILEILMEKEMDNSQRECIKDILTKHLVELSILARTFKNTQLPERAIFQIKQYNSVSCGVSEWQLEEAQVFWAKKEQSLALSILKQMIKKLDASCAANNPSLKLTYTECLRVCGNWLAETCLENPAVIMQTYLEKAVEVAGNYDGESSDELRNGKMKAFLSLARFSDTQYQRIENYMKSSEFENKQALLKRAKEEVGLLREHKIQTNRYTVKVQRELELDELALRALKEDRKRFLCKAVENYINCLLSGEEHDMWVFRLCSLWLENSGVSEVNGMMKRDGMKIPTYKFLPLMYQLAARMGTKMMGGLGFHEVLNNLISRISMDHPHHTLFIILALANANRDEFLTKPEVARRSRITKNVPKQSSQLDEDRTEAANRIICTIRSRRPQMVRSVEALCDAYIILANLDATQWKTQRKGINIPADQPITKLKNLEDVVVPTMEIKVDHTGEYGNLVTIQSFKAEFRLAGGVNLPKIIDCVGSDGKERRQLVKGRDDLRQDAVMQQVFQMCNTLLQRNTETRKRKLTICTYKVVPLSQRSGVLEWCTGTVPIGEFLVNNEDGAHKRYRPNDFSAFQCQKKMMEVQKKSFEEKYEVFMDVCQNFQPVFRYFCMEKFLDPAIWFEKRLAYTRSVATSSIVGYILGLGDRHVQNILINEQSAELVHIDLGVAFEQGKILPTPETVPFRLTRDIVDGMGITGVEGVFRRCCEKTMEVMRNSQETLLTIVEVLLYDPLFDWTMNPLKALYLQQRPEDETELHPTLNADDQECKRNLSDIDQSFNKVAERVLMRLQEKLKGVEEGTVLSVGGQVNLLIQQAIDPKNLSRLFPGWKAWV
# DNA-PK [5] = target: T1, DNA-PK; assay: Cellular inhibition of ATR and related kinases; format: cell-based
# [6] = test system: human dermal microvascular endothelial cells (HDMECs); assay: Capillary tube formation; format: cell-based; details: VE-822 80 nM; XRT 6 Gy or gemcitabine 50 nM
# [7] = test system: small intestine (jejunum); assay: Intestinal damage after abdominal XRT; format: in vivo, mice
# [8] = test system: phospho-Ser345-Chk1 in HFL-1 normal fibroblasts; assay: Phospho-Chk1; format: cell-based, human; details: VE-822 80 nM
# Outline: as §1
# [9] = test system: PSN-1 and MiaPaCa-2 cells; assay: Analysis of γH2AX, 53BP1 and Rad51 foci; format: cell-based
# [10] = test system: tumor xenograft vessel density; assay: Tumor vessel density; format: in vivo, mice
# Outline: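 Frozen xenograft tumors were cut into 10-μm sections, treated with 0.3% H2O2 for 20 min, then blocked in TNB for 30 min. Sections were stained 1 h with rat anti-mouse CD31 (1:50), then anti-rat […]. Vessels per field were counted in five random viable 10× fields per tumor, n=4–5 tumors per group.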
# PSN-1 cells = assay: Apoptosis in vitro assay; format: cell-based; details: for apoptosis, single agent: VE-822 80 nM or gemcitabine 10 nM, 48 h after XRT time point
# Outline: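 For PSN-1 cells, gemcitabine (10 nM) was given 24 h pre-XRT, then replaced with fresh medium. […] Cells were analysed at 48 h post-XRT by Annexin V-FITC/PI flow cytometry to separate early apoptotic from necrotic cells.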
# [11] = test system: γH2AX in PSN-1 tumor xenografts; assay: SPECT imaging of γH2AX in pancreatic tumor xenografts; format: in vivo, mice
# Outline: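 111In-DTPA–anti-γH2AX-Tat was injected 2 h before radiation, and SPECT/CT was run at 24 h post-XRT. Tumor uptake came from volume-of-interest analysis as %ID/g; organs were then removed, weighed and counted.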
# ATM [12] = target: T2, ATM; assay: Cellular inhibition of ATR and related kinases; format: cell-based
# MiaPaCa-2 xenografts = assay: Tumor growth delay, MiaPaCa-2 xenografts; format: in vivo, mice; details: experiment III
# Outline: as §2
# [13] = test system: ATM, Chk2 or DNA-PK phosphorylation; assay: Immunoblot for ATM/Chk2 and DNA-PK phosphorylation; format: cell-based; details: VE-822 80 nmol/L; XRT 6 Gy
# [14] = test system: PSN-1 and MiaPaCa-2 cells; assay: Cell-cycle assay; format: cell-based
# [15] = test system: PDAC cells (PSN-1, MiaPaCa-2, PancM); assay: Clonogenic survival assay, pancreatic cancer cells; format: cell-based
# [16] = Body weight of mice in growth delay experiments; format: in vivo
smiles,measurement,setting,value
CNCc1ccc(-c2cc(-c3nc(-c4ccc(S(=O)(=O)C(C)C)cc4)cnc3N)on2)cc1 [VE-822],"phospho-Ser345-Chk1 after gemcitabine, XRT or both",phospho-Ser345-Chk1,reduced phospho-Ser345-Chk1
same,Ki,DNA-PK [1],> 4 µM
same,Ki,mTOR,> 1 µM
same,Ki,PI3Kγ,0.22 µM
same,phospho-Ser-345-Chk1 in xenografts after DNA-damaging agents,[2],inhibited phospho-Ser-345-Chk1 in xenografts
same,"tumor growth, VE-822 alone","PSN-1 xenografts; experiment I, 60 mg/kg days 0–5",no effect on tumor growth
same,"TV600 (time to 600 mm^3), XRT plus VE-822 vs XRT alone","PSN-1 xenografts; experiment I, 60 mg/kg for 6 or 4 days, 6 Gy day 1, P<0.001",more than doubled the TV600 of XRT alone
same,"tumor regrowth, VE-822 + fractionated XRT vs fractionated XRT","PSN-1 xenografts; experiment II, 60 mg/kg days 0–5, 5 x 2 Gy days 1–5, P<0.001",significantly delayed regrowth compared with XRT1–5
same,radiosensitisation (TV400) with intermittent dosing,"PSN-1 xenografts; experiment IV, 15, 30 and 60 mg/kg, days 0, 2 and 4, 6 Gy",dose-dependent radiosensitisation response
same,"tumor growth delay, gemcitabine + XRT + VE-822 vs gemcitabine + XRT","PSN-1 xenografts; experiment V, P<0.001",substantially prolonged the tumor growth delay compared with the Gem0XRT1 group
same,"tumor growth delay, VE-822 + XRT vs XRT","PSN-1 xenografts; experiment V, VE-822 60 mg/kg d1, 3, 5, XRT d1, P<0.05",significantly longer compared with the XRT1 group
same,"TV400, gemcitabine + VE-822 vs gemcitabine alone","PSN-1 xenografts; experiment V, gemcitabine 100 mg/kg d0, VE-822 60 mg/kg d1, 3, 5, P>0.05",did not significantly increase TV400 compared with gemcitabine alone
same,clonogenic survival of normal fibroblasts after XRT or gemcitabine,[3],did not alter clonogenic survival of fibroblasts
same,Ki,ATM [4],0.034 µM
same,IC50,DNA-PK [5],18.1 µM
same,tube formation after XRT or gemcitabine,[6],did not modify tube formation
same,"villus tip loss and villi length, VE-822 + XRT vs XRT alone","[7]; 60 mg/kg days 0, 2, 4, 6 Gy day 0, day 5",did not increase villus tip loss or villi shortening
same,"body weight loss, combination vs XRT-only",[7]; abdominal XRT 6 Gy,equivalent body weight loss
same,"phospho-Ser345-Chk1 after gemcitabine, XRT or chemoradiotherapy",[8],reduced phospho-Ser345-Chk1
same,residual γH2AX and 53BP1 foci,"[9]; VE-822 80 nM 1 h before XRT 6 Gy, 24 h post-XRT, vs XRT",increased XRT-induced residual γH2AX and 53BP1 foci
same,Rad51 foci,"[9]; VE-822 80 nM pre-treatment, XRT 6 Gy, 6 h post-XRT",decreased Rad51 foci after XRT
same,"γH2AX, 53BP1 or Rad51 foci, VE-822 alone",[9]; VE-822 alone (data not shown),"no effect on γH2AX, 53BP1 or Rad51 foci"
same,"vessel density, addition of VE-822 and/or XRT to gemcitabine",[10]; growth delay experiment V,did not alter vessel density significantly
same,"vessel density, VE-822 alone or with XRT",[10]; growth delay experiments I-III,did not alter vessel density
same,"apoptosis, single agent",PSN-1 cells,little effect
same,"apoptosis, combinations of VE-822, XRT and/or gemcitabine","PSN-1 cells; VE-822 80 nM, XRT 6 Gy, gemcitabine 10 nM, strongest in triple combination",enhanced early and late apoptosis
same,"tumor uptake of 111In-DTPA–anti-γH2AX-Tat, VE-822 alone",[11]; 60 mg/Kg days 0 and 1,no elevation in uptake
same,"tumor uptake of 111In-DTPA–anti-γH2AX-Tat, VE-822 plus XRT, higher compared with XRT","[11]; 60 mg/Kg days 0 and 1, 6 Gy day 1, 24 h post-XRT, P<0.05",44%
same,IC50,ATM [12],2.6 µM
same,"tumor growth, VE-822 alone vs control",MiaPaCa-2 xenografts; 60 mg/kg days 0–5,no statistical change in tumor growth
same,"tumors that regrew, VE-822 + XRT","MiaPaCa-2 xenografts; 60 mg/kg days 0–5, 6 Gy day 1, n=4",2/4
same,"TV600 of regrowing tumors, VE-822 + XRT vs XRT","MiaPaCa-2 xenografts; two regrowing tumors, P<0.001",significantly longer than the TV600 for the XRT1 group
same,"ATM, Chk2 or DNA-PK phosphorylation in response to radiation",[13],"did not inhibit ATM, Chk2 or DNA-PK phosphorylation"
same,XRT-enriched G2/M-phase-fraction,[14]; VE-822 80 nM + XRT 6 Gy,abrogated by co-treatment with VE-822
same,"cell-cycle distribution, VE-822 alone","[14]; VE-822 80 nM, 12 h and 24 h",increased the G1-phase-fraction
same,gemcitabine-induced S-phase arrest,[14]; gemcitabine 10 nM then VE-822 80 nM,not affected by VE-822
same,clonogenic survival of irradiated PDAC,"[15]; VE-822 80 nM, 1 h before until 18 h post-XRT",decreased survival of irradiated PDAC
same,reduction of survival after chemoradiotherapy (triple combination),"[15]; gemcitabine 10 or 5 nM 24 h, VE-822 80 nM, XRT 4 Gy",dramatically more after chemoradiotherapy
same,reduction of survival on adding VE-822 to gemcitabine,"[15]; gemcitabine 24 h, then VE-822 80 nM 18 h",2–3 fold
same,body weight,[16]; growth delay experiment I,No body weight loss
same,body weight,[16]; growth delay experiment II,no effects on body weight
same,body weight,[16]; growth delay experiment III,no weight loss
same,body weight,[16]; growth delay experiment IV,No weight loss
same,body weight,[16]; growth delay experiment V,no weight loss
"Nc1ccn([C@@H]2O[C@H](CO)[C@@H](O)C2(F)F)c(=O)n1 [gemcitabine, reference compound]","tumor growth, gemcitabine alone",PSN-1 xenografts; 100 mg/kg i.p. day 0,did not alter tumor growth significantly; also recorded: does not itself lead to tumor growth delay
same,"tumor growth delay, gemcitabine + XRT vs gemcitabine","PSN-1 xenografts; experiment V, P<0.05",increased tumor growth delay compared with Gem0
same,vessel density after gemcitabine,[10]; growth delay experiment V,significantly reduced vessel density
same,"apoptosis, single agent",PSN-1 cells,increased apoptosis slightly
